According to BindingDB's records for doi:10.1016/j.bmc.2008.04.041 (The University of Tokushima, 2008):
pIC50: −log10 of the molar value.

Tests used:
[1] = target: 72 kDa type IV collagenase (Homo sapiens, UniProt P08253); assay: Inhibition of human bowes melanoma cell MMP2
[2] = target: Vascular endothelial growth factor receptor 1 (Homo sapiens, UniProt P17948); assay: Inhibition of Flt1 expressed in mouse NIH3T3 cells by autoradiography
[3] = target: Matrix metalloproteinase-9 (Bos taurus, UniProt P52176); assay: Inhibition of bovine arterial endothelial cell MMP9
Chain of Matrix metalloproteinase-9 (P52176 whole entry): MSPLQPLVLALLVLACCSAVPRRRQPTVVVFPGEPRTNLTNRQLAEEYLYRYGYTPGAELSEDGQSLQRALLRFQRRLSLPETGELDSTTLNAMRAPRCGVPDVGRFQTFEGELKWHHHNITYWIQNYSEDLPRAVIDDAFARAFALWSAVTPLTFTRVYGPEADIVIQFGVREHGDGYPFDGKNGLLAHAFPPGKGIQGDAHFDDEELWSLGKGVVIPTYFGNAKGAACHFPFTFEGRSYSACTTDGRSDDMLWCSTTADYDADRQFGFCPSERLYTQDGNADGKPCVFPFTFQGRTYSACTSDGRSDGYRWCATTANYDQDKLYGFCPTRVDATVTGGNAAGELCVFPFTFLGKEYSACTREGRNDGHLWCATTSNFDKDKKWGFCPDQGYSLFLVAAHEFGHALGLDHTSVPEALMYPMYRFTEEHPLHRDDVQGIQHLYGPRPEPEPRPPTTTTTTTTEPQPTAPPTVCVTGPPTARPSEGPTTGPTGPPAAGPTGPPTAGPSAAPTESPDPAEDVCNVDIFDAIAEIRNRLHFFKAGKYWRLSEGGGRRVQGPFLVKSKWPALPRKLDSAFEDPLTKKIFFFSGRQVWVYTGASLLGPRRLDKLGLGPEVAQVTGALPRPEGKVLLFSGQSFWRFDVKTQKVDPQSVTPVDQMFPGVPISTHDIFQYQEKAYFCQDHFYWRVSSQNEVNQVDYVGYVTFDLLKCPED

[4] = target: Epidermal growth factor receptor (Homo sapiens, UniProt P00533); assay: Inhibition of human A431 cell EGFRK assessed as 32P phosphorylation by scintillation counter
Chain of Epidermal growth factor receptor (P00533 whole entry): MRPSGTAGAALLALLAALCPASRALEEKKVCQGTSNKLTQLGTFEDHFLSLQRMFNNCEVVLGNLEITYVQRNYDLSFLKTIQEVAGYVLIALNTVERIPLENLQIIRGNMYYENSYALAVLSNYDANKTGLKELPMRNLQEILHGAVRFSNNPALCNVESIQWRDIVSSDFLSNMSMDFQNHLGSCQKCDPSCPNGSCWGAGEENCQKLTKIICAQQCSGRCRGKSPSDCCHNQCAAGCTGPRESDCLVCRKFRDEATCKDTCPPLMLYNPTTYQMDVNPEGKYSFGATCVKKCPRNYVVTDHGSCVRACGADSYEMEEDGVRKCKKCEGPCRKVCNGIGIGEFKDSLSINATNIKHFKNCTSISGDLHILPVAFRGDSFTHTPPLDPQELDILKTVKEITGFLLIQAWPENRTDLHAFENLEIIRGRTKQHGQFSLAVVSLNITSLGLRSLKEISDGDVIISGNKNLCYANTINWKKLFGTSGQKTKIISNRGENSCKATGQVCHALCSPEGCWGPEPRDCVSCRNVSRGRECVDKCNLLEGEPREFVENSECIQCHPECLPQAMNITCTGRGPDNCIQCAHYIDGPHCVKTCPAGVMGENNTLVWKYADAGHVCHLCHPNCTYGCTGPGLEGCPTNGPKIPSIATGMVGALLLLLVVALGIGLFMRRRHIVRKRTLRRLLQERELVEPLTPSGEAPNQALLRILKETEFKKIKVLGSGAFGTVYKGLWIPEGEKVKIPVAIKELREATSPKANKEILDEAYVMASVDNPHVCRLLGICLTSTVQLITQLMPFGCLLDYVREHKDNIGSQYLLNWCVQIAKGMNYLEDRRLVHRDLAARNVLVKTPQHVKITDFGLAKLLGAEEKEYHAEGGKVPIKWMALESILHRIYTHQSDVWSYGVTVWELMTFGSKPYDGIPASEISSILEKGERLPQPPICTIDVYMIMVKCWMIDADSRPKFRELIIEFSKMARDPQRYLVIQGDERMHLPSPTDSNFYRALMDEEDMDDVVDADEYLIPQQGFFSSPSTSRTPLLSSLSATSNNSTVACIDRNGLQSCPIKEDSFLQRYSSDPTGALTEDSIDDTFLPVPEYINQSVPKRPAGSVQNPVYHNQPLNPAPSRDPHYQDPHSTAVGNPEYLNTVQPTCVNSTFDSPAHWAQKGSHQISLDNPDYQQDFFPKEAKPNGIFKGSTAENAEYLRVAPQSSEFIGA
Procedure, shortened: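 Solubilized A431 cell lysate, debris removed, incubated with or without EGF for 30 min at 25 °C. Reaction started with [γ-³²P]ATP, 10 min at 0 °C. After stopping and washing, receptor phosphorylation measured as ³²P by scintillation counting.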

Chain of 72 kDa type IV collagenase (P08253 whole entry): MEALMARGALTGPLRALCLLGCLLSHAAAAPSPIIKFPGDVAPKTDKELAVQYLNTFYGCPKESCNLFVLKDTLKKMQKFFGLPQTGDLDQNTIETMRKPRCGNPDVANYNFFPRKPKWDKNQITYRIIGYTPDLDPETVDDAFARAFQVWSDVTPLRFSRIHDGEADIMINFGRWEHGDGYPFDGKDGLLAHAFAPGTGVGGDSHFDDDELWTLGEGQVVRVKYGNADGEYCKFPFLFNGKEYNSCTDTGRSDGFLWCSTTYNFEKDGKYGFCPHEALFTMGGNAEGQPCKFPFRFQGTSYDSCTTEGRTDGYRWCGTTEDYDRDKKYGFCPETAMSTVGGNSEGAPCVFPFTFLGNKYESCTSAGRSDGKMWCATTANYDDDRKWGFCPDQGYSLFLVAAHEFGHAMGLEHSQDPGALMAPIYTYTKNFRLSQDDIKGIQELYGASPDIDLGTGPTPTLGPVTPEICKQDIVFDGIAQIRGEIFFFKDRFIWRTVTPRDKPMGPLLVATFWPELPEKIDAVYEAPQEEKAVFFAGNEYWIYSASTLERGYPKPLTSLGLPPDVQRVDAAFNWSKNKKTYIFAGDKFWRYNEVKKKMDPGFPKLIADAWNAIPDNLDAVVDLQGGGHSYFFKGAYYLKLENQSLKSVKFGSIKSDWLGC
Chain of Vascular endothelial growth factor receptor 1 (P17948 whole entry): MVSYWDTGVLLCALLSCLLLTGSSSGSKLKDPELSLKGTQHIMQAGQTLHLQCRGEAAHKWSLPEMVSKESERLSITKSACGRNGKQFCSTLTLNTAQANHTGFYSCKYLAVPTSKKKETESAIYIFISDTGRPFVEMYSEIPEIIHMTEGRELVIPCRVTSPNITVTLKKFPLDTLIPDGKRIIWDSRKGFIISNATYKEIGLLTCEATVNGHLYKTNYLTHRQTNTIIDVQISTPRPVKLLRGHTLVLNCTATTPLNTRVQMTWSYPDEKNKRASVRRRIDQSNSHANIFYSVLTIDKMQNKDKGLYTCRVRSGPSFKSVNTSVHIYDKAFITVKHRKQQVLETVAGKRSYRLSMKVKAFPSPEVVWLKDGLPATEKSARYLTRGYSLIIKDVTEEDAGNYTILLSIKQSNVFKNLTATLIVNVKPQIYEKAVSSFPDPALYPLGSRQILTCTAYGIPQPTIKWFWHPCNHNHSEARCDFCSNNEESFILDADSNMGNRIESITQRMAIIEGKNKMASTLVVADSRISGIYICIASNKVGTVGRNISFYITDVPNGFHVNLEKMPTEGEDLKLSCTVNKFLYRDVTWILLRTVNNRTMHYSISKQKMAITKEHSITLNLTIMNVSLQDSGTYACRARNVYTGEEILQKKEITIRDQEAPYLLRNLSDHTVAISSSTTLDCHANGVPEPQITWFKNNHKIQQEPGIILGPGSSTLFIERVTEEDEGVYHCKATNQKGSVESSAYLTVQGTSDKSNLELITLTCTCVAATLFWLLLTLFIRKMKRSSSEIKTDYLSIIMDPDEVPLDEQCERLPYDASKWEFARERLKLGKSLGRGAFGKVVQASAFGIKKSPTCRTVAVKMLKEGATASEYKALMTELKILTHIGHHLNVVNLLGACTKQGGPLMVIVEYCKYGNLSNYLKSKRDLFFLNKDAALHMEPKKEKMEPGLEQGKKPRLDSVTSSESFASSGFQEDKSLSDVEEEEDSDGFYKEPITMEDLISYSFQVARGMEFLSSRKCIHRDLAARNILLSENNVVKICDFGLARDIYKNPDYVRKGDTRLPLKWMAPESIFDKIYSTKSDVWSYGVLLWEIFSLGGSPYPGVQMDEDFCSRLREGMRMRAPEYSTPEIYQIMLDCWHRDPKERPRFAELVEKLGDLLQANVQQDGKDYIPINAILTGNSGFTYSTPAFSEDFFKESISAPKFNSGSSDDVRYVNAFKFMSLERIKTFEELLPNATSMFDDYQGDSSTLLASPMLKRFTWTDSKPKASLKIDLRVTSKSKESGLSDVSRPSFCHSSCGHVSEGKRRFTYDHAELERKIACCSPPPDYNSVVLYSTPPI

pIC50 [1] | pIC50 [3] | Compound | pIC50 [2] | pIC50 [4]
4.62 | 4.28 | COC[C@@H](Cn1ccnc1[N+](=O)[O-])OC(=O)c1ccc(NC=C2C(=O)C=CC2=O)cc1 | 4.63 | –
– | – | COC[C@H](Cn1ccnc1[N+](=O)[O-])OC(=O)c1ccc(NC=C2C(=O)C=CC2=O)cc1 [TX-2044] | – | 4.64
< 3.62 | < 3.62 | COC[C@@H](Cn1ccnc1[N+](=O)[O-])OC(=O)c1ccc(NC(=O)C(F)(F)F)cc1 [TX-2045] | – | –
< 3.62 | < 3.62 | COC[C@H](Cn1ccnc1[N+](=O)[O-])OC(=O)c1ccc(NC(=O)C(F)(F)F)cc1 [TX-2046] | – | –

Compound | pIC50 [1] | pIC50 [3] | pIC50 [2] | pIC50 [4]
CC(C)(C)c1ccc(OC[C@@H](Cn2ccnc2[N+](=O)[O-])OC(=O)c2ccc(NC=C3C(=O)C=CC3=O)cc2)cc1 [TX-2036] | – | 4.17 | 4.74 | 5.74
CC(C)(C)c1ccc(OC[C@H](Cn2ccnc2[N+](=O)[O-])OC(=O)c2ccc(NC=C3C(=O)C=CC3=O)cc2)cc1 [TX-2037] | 3.74 | 3.99 | 3.74 | 4.74
